This passage reports IC50 and logP results from ChEMBL document CHEMBL1122885, “Imidazo[1,5-a]pyridines: a new class of thromboxane A2 synthetase inhibitors” (J Med Chem, 1985).

Each structure is given as a SMILES string.

Data set [1] addresses T1, Thromboxane-A synthase (Homo sapiens, UniProt P24557).
T1 sequence (P24557 whole entry): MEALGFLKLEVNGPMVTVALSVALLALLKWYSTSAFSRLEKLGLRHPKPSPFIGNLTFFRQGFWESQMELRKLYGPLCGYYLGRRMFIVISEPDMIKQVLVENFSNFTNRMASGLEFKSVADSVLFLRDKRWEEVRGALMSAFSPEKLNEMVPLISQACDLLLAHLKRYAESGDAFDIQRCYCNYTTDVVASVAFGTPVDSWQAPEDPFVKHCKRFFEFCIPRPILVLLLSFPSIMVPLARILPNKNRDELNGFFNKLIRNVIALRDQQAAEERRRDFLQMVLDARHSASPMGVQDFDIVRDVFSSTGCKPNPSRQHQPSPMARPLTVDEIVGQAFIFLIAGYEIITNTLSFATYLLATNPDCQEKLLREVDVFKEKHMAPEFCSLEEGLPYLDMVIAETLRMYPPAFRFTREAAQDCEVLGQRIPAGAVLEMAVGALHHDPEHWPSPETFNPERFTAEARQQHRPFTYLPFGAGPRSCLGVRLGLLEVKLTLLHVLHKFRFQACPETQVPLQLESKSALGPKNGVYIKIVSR
Kind of data set: In vitro inhibition of thromboxane A2 synthetase from human platelets. In a few lines: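 Human platelet microsomal Tx synthetase, mixed with solubilized partially purified sheep seminal vesicle PGH2 synthetase to make endoperoxide in situ from [1-14C]arachidonic acid (2 nmol). Buffer 0.1 M Tris-HCl pH 7.5 with tryptophan 5 mM and hemoglobin 0.2 μM; 30 min, 37 °C. PGE2 reduced; TLC, scintillation counting. IC50 read graphically as 50% fall in TxB2/PGF2(α+β) count ratio; mean of ≥2 experiments.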

Data set [2] is described as follows: Partition coefficient (logP). Type of data set: physicochemical. The conditions noted are these: octanol/water.
The target in data set [3] is Prostacyclin synthase (Bos taurus). Nature of the data set: In vitro inhibitory activity against prostacyclin synthetase.
Data set [4] concerns the target T1, Thromboxane-A synthase. Kind of data set: In vitro inhibitory activity against thromboxane A2 synthetase with lysed human platelets as the enzyme source. In a few lines: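 Crude microsomal Tx synthetase from human platelets plus partially purified sheep seminal vesicle PGH2 synthetase forming endoperoxide in situ from [1-14C]arachidonic acid (4 μM); 0.1 M Tris-HCl pH 7.5, 5 mM tryptophan, 0.2 μM hemoglobin; 30 min, 37 °C. PGE2 reduced to PGF2(α+β); products separated by TLC and counted by scintillation. IC50 read graphically at 50% of control TxB2/PGF2(α+β) count ratio; mean of ≥2 experiments.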

In data set [5] the target is Cyclooxygenase (Ovis aries). Nature of the data set: In vitro inhibitory activity against Prostaglandin G/H synthase.

Turning to `O=C(O)/C=C/CCCc1cccc2cncn12`, in data set [1], the IC50 (in general, the concentration at which inhibition is half-maximal) turned out to be 4.8 nM. In other words, the single-digit nanomolar range. The same measure, in the same setting: the value for `O=C(O)/C=C/CCCCCc1cccc2cncn12` was 40 nM; that for `O=C(O)CCCCc1ccc2cncn2c1` was 3300 nM. On the same count and under the same terms, the value for `Cc1ncc2cccc(CCCCCC(=O)O)n12` was 25000 nM; that for `NC(=O)CCCCCc1cccc2cncn12` was 77 nM; that for `C/C(=C\CCCCCc1cccc2cncn12)C(=O)O` was 19 nM. Regarding `CNC(=O)CCCCCc1cccc2cncn12`, the IC50 in data set [1] is 270 nM. This IC50 lies about 14-fold higher than the previous one. In the case of `O=C(O)CCCCc1cccc2cncn12`, the logP – broadly, the decadic logarithm of the partition coefficient of the neutral form, usually between octanol and water – in data set [2] turned out to be 0.7. The compound further returned an IC50 in data set [1] of 41 nM. Compound `CCCCCCCc1cccc2cncn12` registered an IC50 in data set [1] of 3300 nM. Still for that read-out and setting: the value for `O=C(O)CCCCc1ccn2cncc2c1` was 4700 nM; that for `O=C(CCCCCc1cccc2cncn12)NO` was 20 nM. In data set [2], `O=C(O)CCCCCCc1cccc2cncn12` came in with a logP of 1.54. The compound further came in with a half-maximal inhibitory concentration (IC50) in data set [1] of 5.2 nM. As to `CCOC(=O)CCCCCc1cccc2cncn12`, the midpoint of inhibition in data set [1], the IC50, lay at 330 nM.

`O=C(O)/C=C/C=C/c1cccc2cncn12` had an IC50 in data set [1] of 28 nM.

`O=C(O)CCCCc1cccn2cncc12` yielded an IC50 in data set [1] of 390 nM. Turning to `O=C(O)CCCCCCCc1cccc2cncn12`, the logP in data set [2] came to 2.01. Moreover, in data set [1], the IC50 was 21 nM. Turning to `OCCCCCCc1cccc2cncn12`, the IC50 in data set [1] came out at 280 nM. On the same count and under the same terms, the value for `CN(C)C(=O)CCCCCc1cccc2cncn12` was 550 nM; that for `c1cc(CCCCc2nnn[nH]2)n2cncc2c1` was 11 nM.

In the case of `c1cc(CCCCCc2nnn[nH]2)n2cncc2c1`, the IC50 in data set [1] came out at 19 nM.

The compound `N#CCCCCCc1cccc2cncn12` returned an IC50 in data set [1] of 630 nM.

As for `O=C(O)CCCCCc1cccc2cncn12` [PIRMAGREL], the IC50 in data set [3] is 100000 nM; in data set [4], 3.2 nM; in data set [5], 10000 nM. This compound also came in with a logP in data set [2] of 1.1.
